Screening data: PubChem BioAssay, Broad Institute
PolyA inhibitor – yeast polyadenylation inhibition; AID 1875; S. cerevisiae SKY197-pL101 polyadenylation reporter, beta-gal luminescence; efflux-impaired pdr1/pdr3 knockout yeast; score 100 = 6 SD above DMSO; activity score, % at 12 µM; hit rate 0.02% among 300,000;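 active = lowest replicate activity score at least 50, where 100 means six control SD above control mean; inconclusive = lowest score under 50 but half or more replicates reach 50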;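 note: yeast exposed to compound for 9 h at 30 °C; higher score means more reporter readthrough which indicates perturbed polyadenylation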
CSC inhib – cancer stem cell inhibition. cancer stem cell-like cells viability, luminescence. inhibition, % at 7.5 µM. hit rate 1.1% among 300,000. AID 2717; in the data active = inhibition above about 75%; inconclusive = no clear call, values can overlap the other calls; tested in HMLE shEcad cells
Calb FLC – C. albicans growth modulation with fluconazole; hit rate 0.57% among 300,000; C. albicans CaCi-2 (fluconazole-resistant clinical isolate) + fluconazole, Alamar Blue growth, 48 h; growth inhibition, % (test concentration not listed);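 active = growth inhibition above about 58% in most replicates, limit read from the data, passing the limit was not always enough; inconclusive = exactly half the replicates above a set limit; inactive = most replicates below a set limit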;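 note: all wells also contain fluconazole at 8 µg/ml as a sub-toxic cotreatment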
HIF activator – HIF pathway transcriptional activation | U2OS HRE-luciferase reporter, luminescence; normalized: DMSO 0%, desferrioxamine 100% | activation, % at 7.5 µM (by protocol) | hit rate 0.32% among 300,000 | AID 1910;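 active = mean activation of at least 10% of the iron chelator positive control signal, with at least half of replicates also reaching 10%; inconclusive = mean and replicate majority disagree about reaching 10%; inactive = mean and most replicates under 10%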
Beta cell apopt – beta cell apoptosis inhibition; protection from apoptosis, % (test concentration not listed); hit rate 0.8% among 300,000; AID 435005; INS-1E cytokine-induced death, ATP luminescence, 48 h; percent of positive-control rescue, neutral wells zero;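 active = Every replicate reaches about 75%, or at least half do and their mean reaches it too, limit read from the data; inconclusive = At least half of replicates reach the limit but their mean does not; inactive = Under half of replicates reach the limit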;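 note: higher means more ATP so stronger rescue from cytokine killing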
T cruzi inh – T. cruzi replication inhibition; hit rate 1.4% among 300,000; inhibition, % (test concentration not listed); T. cruzi beta-gal in NIH3T3, luminescence, 90 h;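 active = mean inhibition across valid replicates above about 55%, limit read from the data; inconclusive = mean below that limit but half or more replicates reach it; inactive = mean below it, under half of replicates reach it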;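 note: signal also drops with host cell toxicity which is not excluded here; higher percent means less beta-gal luminescence so fewer parasites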
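System – NIH/3T3 host cells with β-galactosidase reporter T. cruzi · Doses – single 50 nL compound addition per well in DMSO · Reagent – 5000 T. cruzi trypomastigotes/well · Medium – Low-serum DMEM with 2% FBS · Timing – ≥90 h infection period, 3 h prior cell attachment · Evaluation – parasite load inhibition, % · Technique – GalScreen luminescence, 60 min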
Each line names hits and unclear results; the compound was inactive in the other large screens. Sampled rows, rich in hits. Any-hit rate of the full collection: about 3.1%.

CS(=O)(=O)c1ccc(Sc2nc3ccccc3s2)c([N+](=O)[O-])c1	none (no result: CSC inhib)
CCCCN(CC)CCCNC(=O)c1ccc(CS(=O)(=O)c2ccccc2C)o1	none
Cc1cc(C)nc(NC(=O)c2c(-c3ccccc3Cl)noc2C)c1	none
CCC(=O)NC(c1ccc(OC)c(OC)c1)c1cc(Cl)c2cccnc2c1O (stereo unspecified)	T cruzi inh 62 (no result: CSC inhib, Beta cell apopt)
NC(=S)N/N=C/c1ncc(C(F)(F)F)cc1Cl	CSC inhib 90.7
COc1ccc(CNc2ncnc3sccc23)cc1OC	none
S=C(Nc1ccc(Br)cc1)N1CCn2cccc2C1c1cccnc1 (stereo unspecified)	T cruzi inh 79 (no result: CSC inhib, Beta cell apopt)
CCN(CC(=O)NC(C)(C)C)C(=O)c1ccccc1SCC(=O)NC1CCCCCCC1	none
CCc1ccc(-n2c(C)cc(/C=N/NC(=O)c3ccncc3)c2C)cc1	Beta cell apopt 106
Cc1onc(-c2ccccc2)c1C(=O)Nc1ccc(Br)cc1Cl	none
CCC(C)C(Nc1ncnc2scc(-c3ccccc3)c12)C(=O)O (stereo unspecified)	none
CN1CCN(c2ccc(Nc3ccnc4cc(Cl)ccc34)cc2)CC1	T cruzi inh 60.3
CCN(Cc1ccccc1)c1ccc(/C=N/NC(=S)NC(C)C)cc1	CSC inhib inconclusive, Calb FLC inconclusive
O=C(/C=C/c1cc(Br)ccc1O)c1ccco1	CSC inhib inconclusive, Calb FLC 93.0
Cc1cc(=O)oc2c1ccc1oc(/C(=N/O)c3ccccc3)c(C)c12	none
CCCCSc1nc2ccc(Nc3nc(N4CCOCC4)nc(N4CCOCC4)n3)cc2s1	T cruzi inh 57.2
COc1cccc(/C=N/Nc2ncnc3scc(-c4ccccc4)c23)c1O	CSC inhib 111, Calb FLC 109, HIF activator 105, Beta cell apopt 103
CCS(=O)(=O)Nc1ccc(-c2nc3cccnc3s2)cc1	none
Oc1ccc(-c2csc(Nc3ncccn3)n2)cc1	none
N#Cc1ccc(NC(=O)COC(=O)c2cccnc2Cl)cc1	none (no result: PolyA inhibitor, Calb FLC, HIF activator, T cruzi inh)
Nc1ccc(-c2cc(-c3cccc(N)c3)nc(-c3ccccc3)n2)cc1	CSC inhib 83.6
COc1cccc(Cn2nnc(C(=O)Nc3cc(Cl)ccc3OC)c2N)c1	CSC inhib 79
COc1cc2c(cc1NC(=O)Nc1cccc(C)c1)oc1ccccc12	none
CCOC(=O)c1cnc(-n2nc(C)cc2C)nc1NCc1ccc2c(c1)OCO2	T cruzi inh 70
Clc1ccc(Cn2ncc3c(NCc4ccccc4)ncnc32)c(Cl)c1	CSC inhib 76.8
CC1CC(C)CN(CCCNS(=O)(=O)c2ccc3c(c2)CCN3C(=O)C2CC2)C1 (stereo unspecified)	none
CC(C)CNC(=O)c1cc(S(=O)(=O)N2CCOCC2)ccc1N1CCCC1	none
CCCc1ccc(-c2cc(NC(=O)CSc3nnc(N)s3)n(-c3ccccc3)n2)cc1	CSC inhib 85.1, Calb FLC inconclusive
O=C(Nc1ccn(Cc2c(F)c(F)cc(F)c2F)n1)c1ccc(COc2cc(Cl)ccc2Cl)o1	none
CC(=O)NC(C)c1cc(Cl)c2cccnc2c1O (stereo unspecified)	Beta cell apopt 92 (no result: PolyA inhibitor, Calb FLC, HIF activator, T cruzi inh)
COc1ccc(N=CC2=C(Nc3ccc(OC)cc3)c3c(C)nn(-c4ccccn4)c3CC2)cc1	Beta cell apopt 109.7 (no result: PolyA inhibitor, CSC inhib, Calb FLC, HIF activator, T cruzi inh)
Cc1ccc(N2C(=O)C3CC(c4ccccc4)=C4C5C=CC(C6C(=O)N(c7ccc(C)cc7C)C(=O)C56)C4C3C2=O)c(C)c1 (stereo unspecified)	T cruzi inh 59.3 (no result: CSC inhib)
Cc1ccc(C(=O)C(C(=O)/C=C/c2ccccc2)=C2SCCCS2)cc1	CSC inhib inconclusive, T cruzi inh 59 (no result: Beta cell apopt)
CCc1ccc(/C(C)=N\Nc2ccc([N+](=O)[O-])cc2)cc1	Calb FLC 129
CCOC(=O)CSc1nc2sc3c(c2c(=O)n1C1CCCCC1)CCN(C)C3	T cruzi inh 57
Cn1cc([N+](=O)[O-])c(C(=O)Nc2ccc(C3CCCCC3)cc2)n1	CSC inhib 117.4
COC(=O)c1cc2ccsc2n1CC(=O)Nc1ccc(N(C)C)cc1	T cruzi inh 54.9
CCC/C(=C1/c2ccccc2C(=O)N1c1ccccc1)c1ccc2[nH]ccc2c1	CSC inhib 135 (no result: PolyA inhibitor, Calb FLC, HIF activator, T cruzi inh)
Cc1ccc(O)c(N=Nc2nccs2)c1	Beta cell apopt 88.5 (no result: PolyA inhibitor, Calb FLC, HIF activator, T cruzi inh)
Cc1ccc(C(=O)N/N=C/c2cc(Br)ccc2O)cn1	HIF activator 16
Cn1cc(S(=O)(=O)N2CCNCC2)cc1C(N)=O	none (no result: PolyA inhibitor, Calb FLC, HIF activator, T cruzi inh)
COc1ccc(N2C(=S)N=C(Nc3cccc(C)c3)C23CCCCC3)cc1	Calb FLC inconclusive
CCC1CCc2sc(C(=O)NNC(=O)c3ccncc3)cc2C1 (stereo unspecified)	none
Cc1ccc(/C=C/C(=O)Nc2ccc(S(=O)(=O)Nc3onc(C)c3C)cc2)cc1	none
O=C(Nc1nc2ccccc2n1CCN1CCOCC1)c1cn(-c2ccccc2)nc1-c1ccccc1	T cruzi inh 66
O=C(Nc1ccc(OC(F)(F)F)cc1)c1[nH]ncc1[N+](=O)[O-]	none
Cc1nnc(SCC(=O)NC(C)(C)C)n1NCc1c(F)cccc1Cl	none
O=C(CN1CCN(c2ccccc2F)CC1)Nc1nnc(C(F)(F)F)s1	Calb FLC 85.8
Cc1cc(C)c(NC(=O)CCCN2CCN(C)CC2)c(C)c1	none
CCCCNc1c(-c2ccc(SC3CCCCC3)c(OC)c2)nc2ccc(C)cn12	CSC inhib 101 (no result: PolyA inhibitor, Calb FLC, HIF activator, T cruzi inh)
Cc1cccc(N2C(=S)N=C(Nc3c(C)cccc3C)C23CCOC(C)(C)C3)c1 (stereo unspecified)	Beta cell apopt 82
CCc1nn(C(C)C(=O)NCc2ccc(Cl)cc2)c(=O)c2cc3occc3n12 (stereo unspecified)	none
Cc1ccccc1NC1=C/C(=N\S(=O)(=O)c2ccc(C(=O)O)cc2)c2ccccc2C1=O	Beta cell apopt 107 (no result: CSC inhib)
CN(C)c1cc[n+](CC(=O)Nc2ccc(Oc3ccccc3)cc2)cc1	Beta cell apopt 91
O=c1[nH]c2ccccc2[n+]([O-])c1-c1ccccc1	none
Cc1cccc(-n2ncc3c(NCc4ccccc4)ncnc32)c1	none
COc1cccc(/C=N/Nc2ncnc(Cl)c2N)c1O	CSC inhib 157, Beta cell apopt 127
COc1ccc(Oc2ccccc2C=O)cc1	none
CC1CCC(NC(=O)CSc2nncs2)CC1 (stereo unspecified)	none
COc1ccc2c(c1OC)C(C1c3c(cc4c(c3OC)OCO4)CCN1C)OC2=O (stereo unspecified)	none
COc1ccccc1NS(=O)(=O)c1cc(NC(=O)Nc2cccc(C)c2)ccc1N1CCCCC1	T cruzi inh 60
Cc1ccc(C)c(NS(=O)(=O)c2cc(C(=O)N3CCc4ccccc4C3)ccc2Cl)c1	T cruzi inh 56
O=C(N/N=C/c1cc(Br)ccc1O)c1ccccc1Cl	Calb FLC 89, HIF activator 26
Cc1ccc(Cn2c(C)cc3c(c2=O)C(c2cccs2)C(C#N)=C(N)O3)cc1 (stereo unspecified)	none
Cn1c(SCC(=O)N2CCc3ccccc3C2)nnc1-c1ccncc1	Calb FLC 57
